According to ChEMBL document CHEMBL1138589, “Development of novel aminoglycoside (NB54) with reduced toxicity and enhanced suppression of disease-causing premature stop mutations” (J Med Chem, 2009):
In brackets after ≈: the same amount, converted by molar mass.

What was measured:
Ribosomal RNA A-site [1] = test: Binding affinity to human cytoplasmic ribosomal RNA A-site; format: nucleic-acid assay
Procedure, shortened: (§1)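 UV melting of RNA A-site model oligonucleotide, 2 µM in strand, drug 0 to 10 µM, in 10 mM EPPS (pH 7.0), 10 mM NaCl. RNA preheated 85 °C 5 min and slowly cooled. Absorbance read at 274 nm, 1 cm path, 0.5 °C steps with 1.5 min equilibration per step; ΔTm derived.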

Nucleic Acid [2] = test: Suppression of CFTR G542X nonsense mutant cDNA translation in TNT rabbit reticulocyte lysate transcription translation system at 25 to 100 uM at 30 degC after 90 mins by luciferase reporter gene assay
Procedure, shortened: (§2)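 A dual luciferase reporter plasmid carrying the nonsense-mutation context was used. Luciferase activities were read with a dual luciferase assay kit after incubation, and readthrough was calculated by a previously described method. Translation inhibition was monitored as the ratio of Renilla luciferase activity with versus without aminoglycoside.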

Nucleic Acid [3] = test: Suppression of CFTR W1282X nonsense mutant cDNA translation in TNT rabbit reticulocyte lysate transcription translation system at 25 to 100 uM at 30 degC after 90 mins by luciferase reporter gene assay; procedure, shortened: as §2
Nucleic Acid [4] = test: Suppression of Dystrophin R3381X nonsense mutant cDNA translation in TNT rabbit reticulocyte lysate transcription translation system at 25 to 100 uM at 30 degC after 90 mins by luciferase reporter gene assay; procedure, shortened: as §2
Nucleic Acid [5] = test: Suppression of IDUA Q70X nonsense mutant cDNA translation in TNT rabbit reticulocyte lysate transcription translation system at 25 to 100 uM at 30 degC after 90 mins by luciferase reporter gene assay; procedure, shortened: as §2
Nucleic Acid [6] = test: Suppression of PCDH15 R3X nonsense mutant cDNA translation in TNT rabbit reticulocyte lysate transcription translation system at 25 to 100 uM at 30 degC after 90 mins by luciferase reporter gene assay; procedure, shortened: as §2
[7] = (§3) Toxicity against HEK293 cells; format: cell-based; settings: human, HEK293 cells; read-out: LC50 (the source's name)
[8] = Toxicity against african green monkey COS7 cells; format: cell-based, COS-7; settings: chlorocebus aethiops, read-out: LC50 (the source's name)
[9] = (§4) Toxicity against MDCK cells; format: cell-based, Canis lupus familiaris; settings: dog, MDCK cells; read-out: LC50 (the source's name)
Mus musculus = test: Acute toxicity in iv dosed BALB/c mouse assessed as mortality administered as single dose after 4 days; format: organism-based; settings: in vivo, 96 h
Procedure, shortened: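 Male BALB/c mice, […] (18-20 g), 12 h light/dark cycle at 20-22 °C, food and water ad libitum. Single intravenous tail-vein injection of 150 µL of drug in PBS (pH 7), 8 animals per concentration. Appearance, behaviour and mortality were monitored for 4 days, and LD50 was derived by the Reed and Muench method.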

Escherichia coli [10] = test: Antibacterial activity against Escherichia coli R477-100 by double-microdilution method; format: functional
[11] = Ototoxicity in mouse organ of Corti cochlear explants assessed as inner hair cell loss at 0.1 mM by F-actin staining; format: toxicity; settings: 100 µM
Procedure, shortened: (§5)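 Cochlea dissected from postnatal day 3 mice; organ of Corti/spiral ganglion flat preparation cultured serum-free (BME, supplement, 1% BSA, 2 mM glutamine, glucose, penicillin) at 37°C, 5% CO2, 24 h before medium swapped for drug-containing medium. Fixed in 4% paraformaldehyde, permeabilized with Triton X-100, blocked with goat serum, F-actin stained with fluorescent phalloidin; basal segments examined.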

[12] = Ototoxicity in mouse organ of Corti cochlear explants assessed as outer hair cell loss at 0.1 mM by F-actin staining; format: toxicity; settings: 100 µM; procedure, shortened: as §5
[13] = Ototoxicity in mouse organ of Corti cochlear explants assessed as inner hair cell loss at 1 mM by F-actin staining; format: toxicity; settings: 1000 µM; procedure, shortened: as §5
[14] = Ototoxicity in mouse organ of Corti cochlear explants assessed as inner hair cell loss at 0.2 mM by F-actin staining; format: toxicity; settings: 200 µM; procedure, shortened: as §5
[15] = Ototoxicity in mouse organ of Corti cochlear explants assessed as outer hair cell loss at 0.2 mM by F-actin staining; format: toxicity; settings: 200 µM; procedure, shortened: as §5
Ribosomal RNA A-site [16] = test: Binding affinity to human cytoplasmic ribosomal RNA A-site assessed as thermal stability at compound/RNA ratio of 5 by UV melting profile method; format: nucleic-acid assay; procedure, shortened: as §1
Escherichia coli [17] = test: Inhibition of protein translation in Escherichia coli by coupled transcription/translation assay; format: functional
[18] = Ototoxicity in mouse organ of Corti cochlear explants assessed as outer hair cell loss at 1 mM by F-actin staining; format: toxicity; settings: 1000 µM; procedure, shortened: as §5
Nucleic Acid [19] = test: Suppression of PCDH15 R245X nonsense mutant cDNA translation in TNT rabbit reticulocyte lysate transcription translation system at 25 to 100 uM at 30 degC after 90 mins by luciferase reporter gene assay; procedure, shortened: as §2
Nucleic Acid [20] = test: Suppression of IDUA W402X nonsense mutant cDNA translation in TNT rabbit reticulocyte lysate transcription translation system at 25 to 100 uM at 30 degC after 90 mins by luciferase reporter gene assay; procedure, shortened: as §2
Nucleic Acid [21] = test: Suppression of PCDH15 R3X nonsense mutant cDNA translation in african green monkey COS7 cells at 1 mg/mL; format: cell-based; settings: COS-7
Procedure, shortened: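 Dual luciferase reporter carrying PCDH15-R3X transfected into COS-7 cells by lipofection. Compound added 5 h post-transfection. Luciferase activity measured with a dual luciferase assay system, and readthrough calculated by a previously described method.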

HEK293 = test: as §3; format: cell-based; settings: human, hek293; read-out: LC50 (the source's name)
MDCK = test: as §4; format: cell-based, Canis lupus familiaris; settings: dog, mdck; read-out: LC50 (the source's name)
Nucleic Acid [22] = test: Suppression of PCDH15 R3X nonsense mutant cDNA translation in african green monkey COS7 cells at 0.5 mg/mL; format: cell-based; settings: COS-7
Procedure, shortened: (§6)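 COS-7 cells were lipofected with the dual luciferase construct carrying PCDH15 R3X, and drugs were added 5 h after transfection at varying concentrations. Maximal doses were set from LC50 in COS-7 cells to keep cell viability above 80%. Stop-codon readthrough was read by dual luciferase assay and calculated by a previously described method.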

Nucleic Acid [23] = test: Suppression of PCDH15 R3X nonsense mutant cDNA translation in african green monkey COS7 cells at 0.25 mg/mL; format: cell-based; settings: COS-7; procedure, shortened: as §6

Row | Compound | Activity (Nucleic Acid [2]) [%] | Activity (Nucleic Acid [3]) [%] | Activity (Nucleic Acid [4]) [%] | Activity (Nucleic Acid [5]) [%] | Activity (Nucleic Acid [6]) [%] | CC50 [7] [µM] | CC50 ([8]; COS7 cells) [µM] | CC50 [9] [µM] | LD50 (Mus musculus) [mg/kg] | MIC (Escherichia coli [10]) [µM] | Activity [11] | Activity [12] | Activity [13] | Activity [14] | Activity [15] | ΔTm (Ribosomal RNA A-site [16]) [°C] | IC50 (Escherichia coli [17]; Escherichia coli) [µM] | Activity [18] | Activity (Nucleic Acid [19]) [%] | Activity (Nucleic Acid [20]) [%] | other results
1 | NC[C@H]1O[C@@H](O[C@@H]2[C@@H](O)[C@H](N)C[C@H](N)[C@H]2O[C@H]2O[C@H](CO)[C@@H](O)[C@H](O)[C@H]2N)[C@H](O)[C@@H]1O | 30 | 30 | 30 | 30 | 30 | 7400 | 10800 | 11500 | 240 | 790 (≈ 359 µg/mL) | Non-toxic | Non-toxic | Non-toxic | Toxic | Toxic | 4.5 | 0.415 | Non-toxic | 30 | 30 | Ka (Ribosomal RNA A-site [1]): 4.7 ×10³ /M; Activity (Nucleic Acid [21]): 2.75%
2 | NCC[C@H](O)C(=O)N[C@@H]1C[C@H](N)[C@@H](O[C@H]2O[C@H](CO)[C@@H](O)[C@H](O)[C@H]2N)[C@H](O[C@@H]2O[C@H](CN)[C@@H](O)[C@H]2O)[C@H]1O | 50 | 50 | 50 | 50 | 50 |  |  |  | 500 | 588 (≈ 327 µg/mL) | Non-toxic | Non-toxic | Non-toxic | Toxic | Toxic | 9.7 | 0.159 | Non-toxic | 50 | 50 | CC50 (HEK293): 2800 µM; CC50 ([8]; cos-7): 9300 µM; CC50 (MDCK): 3300 µM; Activity (Nucleic Acid [21]): 5.25%
3 | NC[C@@H]1O[C@H](O[C@H]2[C@@H](O)[C@H](O[C@@H]3[C@@H](O)[C@H](N)C[C@H](N)[C@H]3O[C@H]3O[C@H](CO)[C@@H](O)[C@H](O)[C@H]3N)O[C@@H]2CO)[C@H](N)[C@@H](O)[C@@H]1O [PAROMOMYCIN] | 40 | 40 | 40 | 40 | 40 | 1200 | 1400 | 1500 | 80 | 22 (≈ 13.5 µg/mL) |  |  |  |  |  |  | 0.056 |  | 40 | 40 | Activity (Nucleic Acid [22]): 1.62%
4 | GENTAMICIN [listing 1 of 2 here] | 50 | 50 | 50 | 50 | 50 |  |  |  |  | 6 |  |  |  |  |  |  |  |  | 50 | 50 | Activity (Nucleic Acid [23]): 1.86%
5 | GENTAMICIN [listing 2 of 2 here] |  |  |  |  |  |  |  |  | 60 |  |  |  |  |  |  |  |  |  |  |  | CC50 (HEK293): 1100 µM; CC50 ([8]; cos-7): 750 µM; CC50 (MDCK): 780 µM; IC50 (Escherichia coli [17]): 0.02 µM
